In experiment [1] the target is Nitric oxide synthase 1 (Homo sapiens) (UniProt P29475). Kind of experiment: Inhibition of nNOS.
For experiment [2], the target named is Nitric oxide synthase 1 (Mus musculus) (UniProt Q9Z0J4). Kind of experiment: Inhibition of cytosolic nNOS in stantia nigra isolated from MPTP-induced parkinson's disease C57/Bl6 mouse model assessed as L-[3H]citrulline per mg of protein at 20 mg/kg, b.w 1 hr before MPTP challenge after 32 hrs by liquid scintillation spectroscopy. It is filed as organism-based. Set-up: dose 20 mg/kg. Put shortly: (§1)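 C57/Bl6 mice (22–28 g) given MPTP 15 mg/kg s.c. at 0, 2, 4, 6, 24, 26 and 28 h; single compound dose 20 mg/kg b.w. 1 h before first MPTP; controls got ethanol/saline vehicle. Killed 32 h after treatments; substantia nigra cytosol and mitochondria assayed by L-[3H]-citrulline formation, as pmol/mg protein/min. Seven experiments in triplicate, four SN each.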
Nitric oxide synthase 1 (Mus musculus), sequence (Q9Z0J4 whole entry): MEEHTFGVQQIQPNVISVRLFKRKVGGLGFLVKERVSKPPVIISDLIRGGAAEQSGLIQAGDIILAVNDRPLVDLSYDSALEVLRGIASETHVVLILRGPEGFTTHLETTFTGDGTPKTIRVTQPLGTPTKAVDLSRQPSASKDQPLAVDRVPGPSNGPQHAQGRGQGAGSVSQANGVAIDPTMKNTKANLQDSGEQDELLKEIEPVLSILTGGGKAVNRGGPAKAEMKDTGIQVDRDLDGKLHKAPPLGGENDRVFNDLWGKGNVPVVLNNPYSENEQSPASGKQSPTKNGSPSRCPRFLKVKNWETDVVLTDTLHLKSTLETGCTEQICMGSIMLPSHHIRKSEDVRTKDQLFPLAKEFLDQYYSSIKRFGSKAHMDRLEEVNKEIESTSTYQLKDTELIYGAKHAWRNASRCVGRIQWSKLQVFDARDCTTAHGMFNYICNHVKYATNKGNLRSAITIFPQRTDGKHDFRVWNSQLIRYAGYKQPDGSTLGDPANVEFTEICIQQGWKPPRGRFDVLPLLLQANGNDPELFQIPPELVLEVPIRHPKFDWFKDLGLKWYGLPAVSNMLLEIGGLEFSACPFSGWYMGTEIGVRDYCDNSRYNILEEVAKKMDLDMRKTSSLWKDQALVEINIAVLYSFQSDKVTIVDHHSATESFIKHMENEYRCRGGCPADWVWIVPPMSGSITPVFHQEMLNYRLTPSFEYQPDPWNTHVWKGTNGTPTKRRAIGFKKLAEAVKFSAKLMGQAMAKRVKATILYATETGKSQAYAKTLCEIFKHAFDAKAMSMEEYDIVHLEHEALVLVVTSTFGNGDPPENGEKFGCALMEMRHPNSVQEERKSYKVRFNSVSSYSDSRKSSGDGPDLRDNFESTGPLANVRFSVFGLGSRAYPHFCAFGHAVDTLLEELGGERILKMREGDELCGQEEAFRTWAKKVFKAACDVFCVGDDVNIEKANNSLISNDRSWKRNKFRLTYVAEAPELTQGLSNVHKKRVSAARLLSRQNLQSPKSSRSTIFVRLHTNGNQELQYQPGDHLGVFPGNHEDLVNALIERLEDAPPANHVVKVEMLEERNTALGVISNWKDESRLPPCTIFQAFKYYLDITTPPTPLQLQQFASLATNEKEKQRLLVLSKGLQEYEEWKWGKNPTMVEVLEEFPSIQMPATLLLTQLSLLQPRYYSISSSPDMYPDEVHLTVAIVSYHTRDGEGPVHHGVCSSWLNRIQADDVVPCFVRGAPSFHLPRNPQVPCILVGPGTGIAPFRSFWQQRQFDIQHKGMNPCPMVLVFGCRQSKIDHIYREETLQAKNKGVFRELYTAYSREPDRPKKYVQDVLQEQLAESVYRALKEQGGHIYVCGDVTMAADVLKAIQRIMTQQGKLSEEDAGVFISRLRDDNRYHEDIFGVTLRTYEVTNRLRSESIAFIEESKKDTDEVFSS

Experiment [3] addresses T1, Nitric oxide synthase, inducible (Mus musculus) (UniProt P29477).
T1 sequence (whole entry): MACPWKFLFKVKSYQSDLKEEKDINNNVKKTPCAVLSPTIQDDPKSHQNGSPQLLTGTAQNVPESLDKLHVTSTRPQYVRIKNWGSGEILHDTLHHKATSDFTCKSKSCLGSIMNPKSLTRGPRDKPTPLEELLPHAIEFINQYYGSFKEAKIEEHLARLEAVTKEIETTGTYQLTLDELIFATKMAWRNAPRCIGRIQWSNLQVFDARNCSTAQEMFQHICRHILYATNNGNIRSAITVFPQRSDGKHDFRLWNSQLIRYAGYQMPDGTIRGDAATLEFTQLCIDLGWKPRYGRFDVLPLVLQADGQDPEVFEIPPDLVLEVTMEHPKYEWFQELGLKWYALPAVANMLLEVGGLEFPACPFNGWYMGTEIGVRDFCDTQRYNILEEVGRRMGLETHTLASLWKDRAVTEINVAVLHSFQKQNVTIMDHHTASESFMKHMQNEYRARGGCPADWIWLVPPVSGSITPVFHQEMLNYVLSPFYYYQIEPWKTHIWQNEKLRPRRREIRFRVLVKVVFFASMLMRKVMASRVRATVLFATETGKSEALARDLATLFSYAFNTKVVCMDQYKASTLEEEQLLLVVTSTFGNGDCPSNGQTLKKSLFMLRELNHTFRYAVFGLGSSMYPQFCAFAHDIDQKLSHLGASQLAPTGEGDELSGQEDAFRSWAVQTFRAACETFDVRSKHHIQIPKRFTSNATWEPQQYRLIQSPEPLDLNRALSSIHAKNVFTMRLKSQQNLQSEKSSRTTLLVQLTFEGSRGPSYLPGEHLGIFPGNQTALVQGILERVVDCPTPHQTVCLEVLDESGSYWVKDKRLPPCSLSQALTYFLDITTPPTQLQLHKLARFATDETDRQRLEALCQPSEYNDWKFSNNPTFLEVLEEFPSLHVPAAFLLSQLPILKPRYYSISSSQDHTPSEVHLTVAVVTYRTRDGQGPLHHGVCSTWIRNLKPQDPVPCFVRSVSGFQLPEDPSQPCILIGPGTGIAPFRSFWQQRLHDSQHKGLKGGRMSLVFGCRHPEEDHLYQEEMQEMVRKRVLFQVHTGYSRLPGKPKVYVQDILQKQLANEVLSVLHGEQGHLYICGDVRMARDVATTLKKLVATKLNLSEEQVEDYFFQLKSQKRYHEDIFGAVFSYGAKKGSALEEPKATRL
As to the kind of experiment: Inhibition of cytosolic iNOS in stantia nigra isolated from MPTP-induced parkinson's disease C57/Bl6 mouse model assessed as L-[3H]citrulline per mg of protein at 20 mg/kg, b.w 1 hr before MPTP challenge after 32 hrs by liquid scintillation spectroscopy. Set-up: dose 20 mg/kg. Format: organism-based. The essentials:
as §1

Experiment [4] has as its target Nitric oxide synthase 1 (Mus musculus) (UniProt Q9Z0J4). Kind of experiment: Inhibition of constitutive mitochondrial NOS in stantia nigra isolated from MPTP-induced parkinson's disease C57/Bl6 mouse model assessed as L-[3H]citrulline per mg of protein at 20 mg/kg, b.w 1 hr before MPTP challenge after 32 hrs by liquid scintillation spectroscopy. It is filed as organism-based. Set-up: dose 20 mg/kg. The essentials:
as §1

Experiment [5] concerns the target T1, Nitric oxide synthase, inducible (Mus musculus). Kind of experiment: Inhibition of inducible mitochondrial NOS in stantia nigra isolated from MPTP-induced parkinson's disease C57/Bl6 mouse model assessed as L-[3H]citrulline per mg of protein at 20 mg/kg, b.w 1 hr before MPTP challenge after 32 hrs by liquid scintillation spectroscopy. Format: organism-based. Also noted: dose 20 mg/kg. Put shortly: as §1

Experiment [6] has as its target Nitric oxide synthase 1 (Rattus norvegicus) (UniProt P29476). Kind of experiment: Inhibition of nNOS in Wistar rat striata tissue homogenate assessed as conversion of L-[3H]arginine to L-[3H]citrulline at 1 mM by liquid scintillation spectroscopy. It is filed as tissue-based. The following applies: Striatum. The essentials:
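Male Wistar rats killed by cervical dislocation; fresh striata homogenized in Tris-HCl pH 7.6 with protease inhibitors, spun 1000g 5 min. Supernatant incubated 30 min at 37 °C with 10 µM L-arginine plus 50 nM L-[3H]-arginine, CaCl2, BH4, FAD, NADPH 0.75 mM final; compound 1 mM final in DMSO. Dowex-50W separation; citrulline by scintillation; NADPH-omitted blank subtracted. Three experiments in triplicate, four striata each.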

Experiment [7] deals with Nitric oxide synthase, inducible (Rattus norvegicus) (UniProt Q06518). Kind of experiment: Inhibition of iNOS in LPS-treated Wistar rat lung tissue homogenate assessed as conversion of L-[3H]arginine to L-[3H]citrulline at 1 mM by liquid scintillation spectroscopy. Put shortly:
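iNOS induced in Wistar rats by LPS 20 mg/Kg i.v.; lungs taken 8 h later, homogenized in ice-cold Tris-HCl pH 7.6 with protease inhibitors, then incubated with 10 mM EDTA to remove nNOS activity. Conversion of L-[3H]-arginine to L-[3H]-citrulline at 37 °C for 30 min with NADPH, compound 1 mM final; Dowex separation, scintillation counting.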

A short description of experiment [8]: Binding affinity to CaCAM.

Active and inactive are the calls of the source. The rule behind the calls is not given here.

Nitric oxide synthase, inducible (Rattus norvegicus), sequence (Q06518 whole entry): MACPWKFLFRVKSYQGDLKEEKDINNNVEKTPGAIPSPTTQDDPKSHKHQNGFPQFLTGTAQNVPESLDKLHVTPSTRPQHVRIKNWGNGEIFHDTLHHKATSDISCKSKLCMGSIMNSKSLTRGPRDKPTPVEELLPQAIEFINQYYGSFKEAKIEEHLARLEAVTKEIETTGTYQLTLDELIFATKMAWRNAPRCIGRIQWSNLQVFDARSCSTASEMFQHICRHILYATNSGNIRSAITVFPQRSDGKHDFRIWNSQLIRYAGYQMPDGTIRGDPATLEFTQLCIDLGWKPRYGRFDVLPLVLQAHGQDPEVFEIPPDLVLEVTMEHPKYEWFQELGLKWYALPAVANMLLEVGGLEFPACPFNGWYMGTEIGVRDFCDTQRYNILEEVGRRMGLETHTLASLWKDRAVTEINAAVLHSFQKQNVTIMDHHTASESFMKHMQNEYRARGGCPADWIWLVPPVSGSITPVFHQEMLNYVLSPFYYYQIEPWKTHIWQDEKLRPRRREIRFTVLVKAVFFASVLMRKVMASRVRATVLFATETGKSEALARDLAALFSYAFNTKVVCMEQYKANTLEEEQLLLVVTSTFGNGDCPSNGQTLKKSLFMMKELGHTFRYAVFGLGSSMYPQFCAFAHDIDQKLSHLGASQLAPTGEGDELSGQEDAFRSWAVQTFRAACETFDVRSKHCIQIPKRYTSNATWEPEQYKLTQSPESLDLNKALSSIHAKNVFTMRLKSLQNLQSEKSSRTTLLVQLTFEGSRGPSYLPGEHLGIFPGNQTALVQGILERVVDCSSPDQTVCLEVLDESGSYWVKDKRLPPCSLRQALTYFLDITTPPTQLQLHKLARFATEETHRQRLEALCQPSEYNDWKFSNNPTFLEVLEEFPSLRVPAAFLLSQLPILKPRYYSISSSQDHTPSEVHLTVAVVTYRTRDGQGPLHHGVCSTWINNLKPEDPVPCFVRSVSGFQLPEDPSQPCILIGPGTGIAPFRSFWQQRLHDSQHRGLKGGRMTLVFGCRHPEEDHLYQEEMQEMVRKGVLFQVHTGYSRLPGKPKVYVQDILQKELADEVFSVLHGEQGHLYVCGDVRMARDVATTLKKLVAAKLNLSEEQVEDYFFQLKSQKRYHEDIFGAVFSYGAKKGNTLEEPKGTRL
Nitric oxide synthase 1 (Rattus norvegicus), sequence (P29476 whole entry): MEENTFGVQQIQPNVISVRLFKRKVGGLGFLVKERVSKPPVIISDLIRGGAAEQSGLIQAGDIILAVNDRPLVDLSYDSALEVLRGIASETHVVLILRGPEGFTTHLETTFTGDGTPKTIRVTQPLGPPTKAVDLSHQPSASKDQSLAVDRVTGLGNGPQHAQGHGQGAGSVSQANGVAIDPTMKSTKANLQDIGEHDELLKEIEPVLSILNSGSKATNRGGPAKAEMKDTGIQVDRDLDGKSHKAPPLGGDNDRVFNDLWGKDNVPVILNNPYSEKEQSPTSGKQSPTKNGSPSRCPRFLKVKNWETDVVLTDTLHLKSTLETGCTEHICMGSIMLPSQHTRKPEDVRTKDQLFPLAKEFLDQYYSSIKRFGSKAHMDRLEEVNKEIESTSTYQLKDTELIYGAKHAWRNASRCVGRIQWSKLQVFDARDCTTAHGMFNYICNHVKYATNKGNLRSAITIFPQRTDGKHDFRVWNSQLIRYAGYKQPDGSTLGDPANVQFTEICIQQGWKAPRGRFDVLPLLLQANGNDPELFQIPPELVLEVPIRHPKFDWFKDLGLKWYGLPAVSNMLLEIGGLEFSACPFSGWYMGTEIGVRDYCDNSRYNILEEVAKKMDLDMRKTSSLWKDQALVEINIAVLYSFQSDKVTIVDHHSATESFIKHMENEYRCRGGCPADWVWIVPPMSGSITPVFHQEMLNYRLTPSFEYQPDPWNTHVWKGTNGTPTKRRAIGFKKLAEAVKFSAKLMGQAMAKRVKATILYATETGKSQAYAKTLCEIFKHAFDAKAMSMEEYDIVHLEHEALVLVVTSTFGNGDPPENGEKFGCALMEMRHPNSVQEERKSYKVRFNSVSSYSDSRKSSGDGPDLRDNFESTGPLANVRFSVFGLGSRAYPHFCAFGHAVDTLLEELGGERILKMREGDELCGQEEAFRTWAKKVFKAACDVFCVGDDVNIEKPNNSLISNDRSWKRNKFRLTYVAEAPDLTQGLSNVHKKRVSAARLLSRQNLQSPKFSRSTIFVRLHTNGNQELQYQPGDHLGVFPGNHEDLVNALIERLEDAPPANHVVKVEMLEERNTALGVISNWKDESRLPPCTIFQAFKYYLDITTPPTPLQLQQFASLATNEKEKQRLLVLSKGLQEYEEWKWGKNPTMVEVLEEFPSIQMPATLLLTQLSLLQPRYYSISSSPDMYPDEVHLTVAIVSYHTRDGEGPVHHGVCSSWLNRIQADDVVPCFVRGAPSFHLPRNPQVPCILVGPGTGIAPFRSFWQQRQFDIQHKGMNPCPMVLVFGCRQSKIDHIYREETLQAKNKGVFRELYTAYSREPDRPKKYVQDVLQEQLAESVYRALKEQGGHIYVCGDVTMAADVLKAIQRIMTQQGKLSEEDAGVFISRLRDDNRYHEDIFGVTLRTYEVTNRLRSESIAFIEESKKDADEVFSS

Take `COc1ccc2[nH]cc(CCNC(C)=O)c2c1`: in experiment [1], the inhibition result was “Dose-dependent effect”. In addition, the Activity in experiment [2] is 19.9 pmol/min; in experiment [3], 19 pmol/min; in experiment [4] it was 13.8 pmol/min; in experiment [5] it was 23.6 pmol/min.

On to `Nc1ccccc1-c1ccc(C(=O)NCc2ccccc2)[nH]1`, for which the inhibition amounted to 7.52% in experiment [6] and 28.1% in experiment [7]. Also, in experiment [8], the result was inactive.

Regarding `CCCCNC(=O)c1ccc(-c2cc(Cl)ccc2N)[nH]1`, the inhibition was 36.5% in experiment [6] and 3.33% in experiment [7]. The outcome in experiment [8] was inactive.

Consider `Cn1c(C(N)=O)ccc1-c1ccccc1N`, for which the values for the inhibition in experiment [6] and in experiment [7] were 9.56% and 16%, respectively. For the same compound, the outcome in experiment [8] was inactive.

For the compound `COc1ccc(N)c(-c2ccc(C(=O)NCc3ccccc3)[nH]2)c1`, the inhibition in experiment [6] came out at 8.89%; in experiment [7] it was 22.4%. In addition, the outcome in experiment [8] was inactive.

For the compound `NC(=O)c1ccc(-c2cc(Cl)ccc2N)[nH]1`, the inhibition in experiment [6] is 34.5%; in experiment [7], 5.34%. The result in experiment [8] was inactive.

Consider `CCNC(=O)c1ccc(-c2cc(Cl)ccc2N)[nH]1`, for which the inhibition in experiment [6] was 33.4%; in experiment [7] it was 2.8%. Moreover, the outcome in experiment [8] was inactive.

As to `COc1ccc(N)c(-c2ccc(C(N)=O)[nH]2)c1`, in experiment [7], the inhibition turned out to be 8.95%. The outcome in experiment [8] was inactive.

For `Nc1ccccc1-c1ccc(C(=O)NC2CC2)[nH]1`, the inhibition in experiment [6] was 2.92%; in experiment [7] it was -1.1%. Moreover, in experiment [8], the result was inactive.

As to `COc1ccc(N)c(C(=O)CCNC(C)=O)c1`, in experiment [1], the inhibition result is “Dose-dependent effect”.

`COc1ccc(N)c(-c2ccc(C(=O)NC3CC3)[nH]2)c1`: the figures for the inhibition in experiment [6] and in experiment [7] were 32.5% and 21.4%, respectively. The outcome in experiment [8] was inactive.

For `CN1CC=C(c2ccccc2)CC1`, the Activity in experiment [2] amounted to 83.7 pmol/min; in experiment [3], 29.4 pmol/min; in experiment [4], 25.9 pmol/min; in experiment [5] it was 43.8 pmol/min.

Turning to `Nc1ccccc1-c1ccc(C(=O)NC2CCCC2)[nH]1`, the figures for the inhibition in experiment [6] and in experiment [7] were 5.36% and 52.8%, respectively. Moreover, the Activity in experiment [2] came to 74.3 pmol/min; in experiment [3], 6.53 pmol/min; in experiment [4] it was 14.1 pmol/min; in experiment [5], 9.45 pmol/min. Moreover, in experiment [8], the outcome was inactive.

`Nc1ccc(Cl)cc1-c1ccc(C(=O)NC2CC2)[nH]1`: the inhibition is 48.1% in experiment [6] and 7.2% in experiment [7]. Besides, the outcome in experiment [8] was inactive.

Consider `CCNC(=O)c1ccc(-c2ccccc2N)[nH]1`, for which the inhibition in experiment [6] turned out to be 4.15%; in experiment [7] it was 20.5%. In addition, in experiment [8], the result was inactive.

For the compound `NC(=O)c1ccc(-c2ccccc2N)[nH]1`, the inhibition was found to be 15% in experiment [6] and 3.07% in experiment [7]. Moreover, the result in experiment [8] was inactive.

With `Nc1ccccc1-c1ccc(C(=O)NC2CCCCC2)[nH]1`, the inhibition was 13.4% in experiment [6] and 17.2% in experiment [7]. Besides, the outcome in experiment [8] was inactive.

Regarding `CNC(=O)c1ccc(-c2cc(Cl)ccc2N)[nH]1`, the results for the inhibition in experiment [6] and in experiment [7] were 17.1% and 1.27%, respectively. In addition, in experiment [8], the result was inactive.

For the compound `CNC(=O)c1ccc(-c2ccccc2N)[nH]1`, in experiment [7], the inhibition amounted to 32.7%. The Activity in experiment [2] was 65.5 pmol/min; in experiment [3], 5.78 pmol/min; in experiment [4], 9.95 pmol/min; in experiment [5], 7.46 pmol/min. The outcome in experiment [8] was inactive.

Consider `CCCNC(=O)c1ccc(-c2cc(OC)ccc2N)[nH]1`, for which the inhibition in experiment [6] stood at 43.5%; in experiment [7], 6.78%. In experiment [8], the outcome was inactive.

As for `CCCNC(=O)c1ccc(-c2ccccc2N)[nH]1`, the inhibition in experiment [7] turned out to be 13.2%. Also, the result in experiment [8] was inactive.

With `CCCCNC(=O)c1ccc(-c2ccccc2N)[nH]1`, the inhibition in experiment [6] was -0.01%; in experiment [7] it was 7.53%. Also, the result in experiment [8] was inactive.

Regarding `CNC(=O)c1ccc(-c2cc(OC)ccc2N)[nH]1`, in experiment [7], the inhibition amounted to 26.2%. In experiment [8], the result was inactive.

Consider `COc1ccc(N)c(C(=O)CC(NC(C)=O)C(=O)O)c1` (stereo unspecified), for which the inhibition entry in experiment [1] was “Dose-dependent effect”.

Take `Nc1ccccc1-c1ccc(C(=O)NC2CCC2)[nH]1`: the inhibition in experiment [6] amounted to 8.44%; in experiment [7] it was 20.1%. Moreover, the outcome in experiment [8] was inactive.

On to `COc1ccc(N)c(-c2ccc(C(=O)NC3CCCC3)[nH]2)c1`, for which the results for the inhibition in experiment [6] and in experiment [7] were 15.3% and 26.2%, respectively. For the same compound, the result in experiment [8] was inactive.

The record behind these values is ChEMBL document CHEMBL1158377, “Phenylpyrrole derivatives as neural and inducible nitric oxide synthase (nNOS and iNOS) inhibitors” (Eur J Med Chem, 2009).
